Assay outcomes deposited in PubChem by several laboratories.
Only some compounds are listed: those with a hit (about 2.2% of all), similar ones and a draw of the others.
CendR NRP1 mod: modulators of CendR peptide binding to human neuropilin-1; FAM-RPARPAR peptide binding to NRP-1, fluorescence polarization; inhibition, % at 25 µM; 360,000 compounds, 0.85% hits; AID 602438;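 active = inhibition or corrected inhibition above about 18%, plus a signal ratio from 0.5 to 1.5, limit read from the data, passing the limit was not always enough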
Exocytosis inh: lytic granule exocytosis inhibition; TALL-104 LAMP-1 surface exposure, flow cytometry; cells stimulated with thapsigargin and PMA; inhibition, % at 10 µM; 360,000 compounds, 0.66% hits; AID 651702;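 active = inhibition above about 55%, limit read from the data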
ARFGAP1 inhibitor: inhibits rat ARF GTPase activating protein 1 | Q62848 | Arfgap1-stimulated ARF1 GTP hydrolysis, GDP FP detection | inhibition, % at 16.5 µM | 360,000 compounds, 0.26% hits;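 active = inhibition above a per-plate limit, mean inhibition of low control wells plus 3 SD, cut at about 25% in these data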;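 also: 0% = DMSO wells with enzyme and 100% = wells lacking Arfgap1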
Target sequence (Q62848 1-136 limits assumed): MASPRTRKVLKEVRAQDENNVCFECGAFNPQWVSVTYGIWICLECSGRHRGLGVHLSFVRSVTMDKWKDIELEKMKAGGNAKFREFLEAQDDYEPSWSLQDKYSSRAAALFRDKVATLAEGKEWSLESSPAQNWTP
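Replicates: Single well per compound | Assay system: Truncated rat Arfgap1 GAP domain | Control set: No-Arfgap1 wells (100%) versus DMSO full-reaction wells (0%) | Times: Enzyme reaction 120 min at 25 °C after 20 min preincubation | Reagent: Human ARF1(Δ1-17)-GTP substrate | Measured by: Tracer-displacement fluorescence polarization with EDTA stop, 620/688 nm | Measure: Percent inhibition of Arfgap1-stimulated GTP hydrolysis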
V-ATPase pHluor: regulators of yeast V-ATPase proton transport | 350,000 compounds, 0.37% hits | S. cerevisiae, pHLuorin cytosolic pH fluorescence | response, % at 10 µM; in the data active = response mostly above about 7.3%, no sharp cut-off; inactive = mostly below about 5.4%; also: actives read high
ASAP1 inh: ASAP1 ArfGAP inhibition | Q9ULH1 | ASAP1-stimulated ARF1 GTP hydrolysis, GDP FP detection | inhibition, % at 16.5 µM | 360,000 compounds, 0.19% hits | AID 624377; in the data active = inhibition above about 25%;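 also: 0% = vehicle with enzyme and substrate and 100% = no enzyme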
Target sequence (Q9ULH1 325-724 limits assumed): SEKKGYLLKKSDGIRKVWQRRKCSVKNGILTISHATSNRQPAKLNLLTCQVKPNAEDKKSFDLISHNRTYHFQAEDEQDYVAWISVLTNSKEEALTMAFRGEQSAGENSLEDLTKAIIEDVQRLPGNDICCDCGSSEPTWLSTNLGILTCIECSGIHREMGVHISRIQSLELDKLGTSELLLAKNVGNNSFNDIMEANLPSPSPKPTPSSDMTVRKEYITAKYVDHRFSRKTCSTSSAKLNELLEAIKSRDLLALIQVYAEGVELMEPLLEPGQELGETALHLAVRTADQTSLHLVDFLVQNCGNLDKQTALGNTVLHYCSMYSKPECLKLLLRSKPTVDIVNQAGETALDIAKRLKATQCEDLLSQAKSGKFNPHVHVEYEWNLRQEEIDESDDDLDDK
* hit, by the source's call; ? = inconclusive; . = no result shown.

SMILES	CendR NRP1 mod	Exocytosis inh	ARFGAP1 inhibitor	V-ATPase pHluor	ASAP1 inh
CCCCc1c(-c2cccc(Br)c2)ncn1CCc1ccccc1OC	-6.5	21.3	8.8	.	-0.4
Cc1ccc(C(=O)NCc2nnc(SCC(=O)Nc3sc4c(c3C#N)CCCC4)n2C)cc1	5.5	0.4	24.7*	-2.0	1.3
O=C(OCn1ncc(Cl)c(Cl)c1=O)c1cccc(C(F)(F)F)c1	14.1	8.9	.	-0.8	.
Cc1ccc(C(=O)NNC(=O)C2CCN(Cc3ccccc3)CC2)cc1	6.0	0.8	-1.6	0.1	-0.6
CCCCOC(=O)c1ccc(NS(=O)(=O)c2cc(-c3nnnn3CC)ccc2OC)cc1	23.0*	-2.4	5.3	1.5	-5.7
O=C(N/N=C/c1c[nH]c2ccccc12)c1sc2ccccc2c1Cl	-3.4	1.7	10.0	0.7	3.9
CC(NC(=O)CN1C(=O)NC2(CCCC2)C1=O)c1ccc(Cl)cc1Cl (configuration not stated)	5.5	3.9	3.2	1.9	-15.4
CC[C@@H]1C/C=C\Cc2ccccc2[C@@H](C(=O)C[C@@H](O)CC(C)=O)OC1=O	-5.3	-2.2	-8.7	-2.9	1.0
CCN(CC)c1nc(C#N)cc(-c2ccc(OC)cc2)n1	24.1*	-0.3	-2.7	0.7	12.5
CCN1CCN(CCNC(=O)c2ccc(/C=C3\Sc4ccccc4N(Cc4ccccc4F)C3=O)cc2)CC1	9.7	72.2*	-5.6	10.0	-1.7
Cc1ccc(C(=O)NCCN2C3=NC[C@H](C)N3C[C@H]2Cc2ccc(O)cc2)cc1Br	25.1*	-0.5	-0.8	-1.1	1.7
Cc1csc(NC(=O)c2cc(-c3ccccc3)nc3ccccc23)n1	35.0*	-0.9	-3.9	3.9	-2.4
CCOC(=O)c1c2c(n(-c3ccc(OC)cc3)c1C)C(=O)C(=O)c1ccccc1-2	34.3*	98.1*	.	-4.7	.
CCOC(=O)C1=C(N)Oc2cc(O)ccc2C1c1cccnc1 (configuration not stated)	-4.0	0.7	5.2	1.5	6.3
COc1ccc(C(=O)c2no[n+]([O-])c2C(=O)c2ccc(OC)cc2)cc1	-13.8	102.8*	4.0	3.4	5.5
O=C(OCn1ncc(Br)c(Br)c1=O)c1ccc(F)cc1	-10.4	63.8*	.	2.3	.
COc1ccc(CCNC(=O)c2ccc(N(C)S(=O)(=O)c3ccc(C)cc3)cc2)cc1	21.4*	1.7	1.4	-1.6	11.6
O=C(NCCc1ccc(Cl)cc1)C1CCC(=O)N(C2CCCCCC2)C1 (configuration not stated)	1.8	?	-2.3	1.5	1.4
CC(=O)Nc1ccc(C(C)=NNC(=O)C2CCCC2)cc1	0.0	-2.5	-6.0	.	2.5
O=C(O)c1cc(NCc2cccs2)ccc1N1CCOCC1	-6.5	-3.0	-4.8	-0.4	2.8
NNc1ncnc2c1cnn2-c1ccccc1	28.1*	-0.4	-0.6	-1.4	-4.4
N#Cc1ccc2nc(-c3ccc(CN4CCC5(CC4)CNc4ccccc45)cc3)c(-c3ccccc3)nc2c1	.	.	0.2	.	4.4
C=CCc1ccc(OCCn2nnc3ccccc32)c(OC)c1	26.8*	5.0	5.1	1.6	-3.7
CN1CCN(CCCNC(=O)c2ccc(/C=C3\Oc4ccccc4N(Cc4ccccc4F)C3=O)cc2)CC1	-2.8	25.9	5.3	-2.7	-3.1
CC12CCC(=O)N1C(C(=O)Nc1cc(Cl)ccc1N1CCCC1)CS2 (configuration not stated)	1.3	-2.4	5.1	2.2	-3.8
SMILES	CendR NRP1 mod	Exocytosis inh	ARFGAP1 inhibitor	V-ATPase pHluor	ASAP1 inh
COc1ccc(Cl)cc1Cn1c(C)c(C(=O)NCc2cccc(Cl)c2)sc1=O	-17.7	-8.2	-9.1	.	-3.2
CN(C)c1ccc(C=c2c3ccccc3n3c2cc(-c2ccc(Cl)cc2)[n+]3C)cc1	-77.9	35.3	14.1	-1.4	-5.3
CCCCCCCC[n+]1cccc2c3ccccc3ccc21	12.9	28.3	-2.2	1.1	4.8
COc1ccc(OC)c(Nc2nc(NCCO)c3ccccc3n2)c1	5.7	5.0	-10.4	-0.8	10.0
COc1ccc(OC)c(S(=O)(=O)Nc2ccc(Oc3ccccc3)cc2)c1	3.4	17.3	2.6	13.4*	16.5
COC(=O)c1cc2ccccc2c([N+](=O)[O-])c1O	22.7*	35.8	-0.9	-2.6	2.4
Cc1cccc(NC(=O)c2cc(S(=O)(=O)c3ccccc3)ccc2Cl)c1	34.1*	-4.3	4.3	-2.8	2.9
N#Cc1ccc(/C=C\c2nccc3c2[nH]c2ccccc23)cc1	-150.0	72.2*	12.7	-3.2	-3.4
O=C1C(SCCO)=C(SCCO)C(=O)c2ccccc21	18.7	97.2*	-5.2	-0.8	19.0
Cc1cccc(CN2CCN(C3CN(Cc4cn(Cc5ccc(Cl)cc5)nn4)S(=O)(=O)C3)CC2)c1 (configuration not stated)	4.4	0.1	10.6	.	-2.7
CC1(C)CC(=O)C=C(Nc2ccc(F)cc2)C1	-3.2	3.4	0.2	13.9*	5.8
CCN(CC)c1ccc(/C=N/NC(=O)c2ccc3nc[nH]c3c2)c(O)c1	-28.1	66.9*	.	13.7	.
COC(=O)c1cc2c(c3c4cc(C)ccc4n(S(=O)(=O)c4cccc(C)c4)c13)C(=O)N(Cc1ccc(C(F)(F)F)cc1)C2	.	.	12.9	.	3.5
CNC(=O)C(C)Sc1ccc(S(=O)(=O)N2CCOCC2)cn1 (configuration not stated)	21.5*	-2.1	2.5	3.7	-9.2
NC(=O)C1CCCN(C(=O)c2ccc3nc(Cc4cccc(Cl)c4)oc3c2)C1 (configuration not stated)	27.1*	-2.0	0.2	-1.9	1.9
O=C(CNS(=O)(=O)c1ccc(Cl)cc1)NC1CCCCC1	13.3	-7.5	13.6	1.6	0.2
CCOc1ccc(N2C(=O)CC(N3CCN(c4ccc(Cl)cc4)CC3)C2=O)cc1 (configuration not stated)	21.9*	-1.5	5.2	-1.1	-2.8
Cc1ccccc1NC(=O)c1cc(S(=O)(=O)c2ccccc2)ccc1Cl	3.9	1.3	9.0	-1.5	3.0
COc1cc(C#N)ccc1OC(=O)Cc1cc(OC)c(OC)c(OC)c1	24.7*	-6.2	4.1	2.6	-3.9
N#CC(C#N)=C1C=CC=CN1/C(=C\c1ccco1)C(=O)c1ccc(-c2ccccc2)cc1	-11.1	28.4	1.6	-5.2	6.6
CN(Cc1ccccc1)c1nc(N)c([N+](=O)[O-])c(NCc2ccccc2)n1	22.2*	35.3	-22.3	2.6	8.3
Cc1c(Cl)cccc1NC(=S)NCCc1ccc(F)cc1	-0.4	83.8*	-6.3	-3.3	2.4
O=C(NCCNC(=O)c1ccc(Br)o1)c1ccc(Br)o1	7.8	-5.8	9.7	6.9	-14.9
Cn1cc2ccc([N+](=O)[O-])cc2n1	4.0	-4.3	10.7	7.0	-6.9
Cc1ccn2c(c1)nc(=O)c1cc(S(=O)(=O)N3CCOCC3)ccc12	20.9*	1.4	7.2	-1.4	9.9
